The text below walks through data of ChEMBL document CHEMBL3244092, “Synthesis of episilon-rhodomycinone glycosides” (1977).

The source made the active and inactive calls. The rule behind the calls is not given here.

The first assay has as its system P388. The assay can be described thus: Antitumor activity against mouse P388 cells allografted in CDF mouse assessed as tumor growth inhibition at 32 to 128 mg/kg/day relative to control. In kind it is functional. In a few lines:
(§1)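 P388 lymphatic leukemia carried in CDF mice, with compound given as a daily dose in mg/kg/day. Activity was read out as T/C, treated versus control. Route, vehicle and schedule length are not given.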
As for `CC[C@@]1(O)C[C@H](O[C@H]2C[C@H](OC(C)=O)[C@H](OC(C)=O)CO2)c2c(O)c3c(c(O)c2[C@H]1C(=O)OC)C(=O)c1cccc(O)c1C3=O`, the T/C (as a rule, the result in the treated group divided by that in the control group, in per cent) amounted to 110%.

In a further assay the test system is Bacillus subtilis. In words: Antibacterial activity against Bacillus subtilis. In kind it is functional, organism-based.
Take `CC[C@@]1(O)C[C@H](O[C@H]2C[C@H](OC(C)=O)[C@H](OC(C)=O)CO2)c2c(O)c3c(c(O)c2[C@H]1C(=O)OC)C(=O)c1cccc(O)c1C3=O`: the outcome was Active.

The next assay relates to Enterobacteria phage lambda. In words: Induction of lambda phage production in streptomycin-dependent lysogenic Escherichia coli W1709(lambda) assessed as ratio of plaques in treated culture to control. In kind it is functional.
For the molecule `CC[C@@]1(O)C[C@H](O[C@H]2C[C@H](O)[C@@H](O)[C@H](C)O2)c2c(O)c3c(c(O)c2[C@H]1C(=O)OC)C(=O)c1cccc(O)c1C3=O`, the outcome was inactive.

For the molecule `CC[C@@]1(O)C[C@H](O[C@@H]2OC[C@H](OC(C)=O)[C@@H](OC(C)=O)[C@H]2OC(C)=O)c2c(O)c3c(c(O)c2[C@H]1C(=O)OC)C(=O)c1cccc(O)c1C3=O`, the result was inactive. With `CC[C@@]1(O)C[C@H](O[C@H]2C[C@H](O)[C@@H](CO)O2)c2c(O)c3c(c(O)c2[C@H]1C(=O)OC)C(=O)c1cccc(O)c1C3=O`, the result was inactive. With `CC[C@@]1(O)C[C@H](O[C@@H]2OC[C@H](O)[C@H](O)[C@H]2O)c2c(O)c3c(c(O)c2[C@H]1C(=O)OC)C(=O)c1cccc(O)c1C3=O`, the result was inactive. As for `CC[C@@]1(O)C[C@H](O[C@@H]2O[C@H](COC(=O)c3ccccc3)[C@@H](OC(=O)c3ccccc3)[C@H]2OC(=O)c2ccccc2)c2c(O)c3c(c(O)c2[C@H]1C(=O)OC)C(=O)c1cccc(O)c1C3=O`, the outcome was inactive. Take `CC[C@@]1(O)C[C@H](O[C@@H]2O[C@H](COCc3ccccc3)[C@@H](OCc3ccccc3)[C@@H]2OCc2ccccc2)c2c(O)c3c(c(O)c2[C@H]1C(=O)OC)C(=O)c1cccc(O)c1C3=O`: the outcome was inactive. With `CC[C@@]1(O)C[C@H](O[C@@H]2O[C@H](COC(C)=O)[C@@H](OC(C)=O)[C@H](OC(C)=O)[C@H]2OC(C)=O)c2c(O)c3c(c(O)c2[C@H]1C(=O)OC)C(=O)c1cccc(O)c1C3=O`, the outcome was inactive. With `CC[C@@]1(O)C[C@H](O[C@@H]2O[C@H](CO)[C@@H](O)[C@H](O)[C@H]2O)c2c(O)c3c(c(O)c2[C@H]1C(=O)OC)C(=O)c1cccc(O)c1C3=O`, the result was inactive. As to `CC[C@@]1(O)C[C@H](O[C@@H]2OC[C@H](OC(C)=O)[C@H](OC(C)=O)[C@H]2OC(C)=O)c2c(O)c3c(c(O)c2[C@H]1C(=O)OC)C(=O)c1cccc(O)c1C3=O`, the result was inactive. In the case of `CC[C@@]1(O)C[C@H](O[C@H]2C[C@H](OC(=O)c3ccc([N+](=O)[O-])cc3)[C@@H](COC(=O)c3ccc([N+](=O)[O-])cc3)O2)c2c(O)c3c(c(O)c2[C@H]1C(=O)OC)C(=O)c1cccc(O)c1C3=O`, the outcome was inactive.

For `CC[C@@]1(O)C[C@H](O[C@@H]2O[C@@H](COC(=O)c3ccccc3)[C@@H](OC(=O)c3ccccc3)[C@H]2OC(=O)c2ccccc2)c2c(O)c3c(c(O)c2[C@H]1C(=O)OC)C(=O)c1cccc(O)c1C3=O`, the outcome was inactive. With `CC[C@@]1(O)C[C@H](O[C@@H]2OC[C@@H](OC(C)=O)[C@@H](OC(C)=O)[C@@H]2OC(C)=O)c2c(O)c3c(c(O)c2[C@H]1C(=O)OC)C(=O)c1cccc(O)c1C3=O`, the result was inactive. `CC[C@@]1(O)C[C@H](O[C@@H]2O[C@@H](C)[C@@H](O)[C@@H](O)[C@@H]2O)c2c(O)c3c(c(O)c2[C@H]1C(=O)OC)C(=O)c1cccc(O)c1C3=O`: the result was inactive. In the case of `CC[C@@]1(O)C[C@H](O[C@@H]2OC[C@@H](OC(C)=O)[C@H](OC(C)=O)[C@H]2OC(C)=O)c2c(O)c3c(c(O)c2[C@H]1C(=O)OC)C(=O)c1cccc(O)c1C3=O`, the outcome was inactive.

For `CC[C@@]1(O)C[C@H](O[C@@H]2O[C@H](CO)[C@@H](O)[C@H]2O)c2c(O)c3c(c(O)c2[C@H]1C(=O)OC)C(=O)c1cccc(O)c1C3=O`, the outcome was inactive.

In the case of `CC[C@@]1(O)C[C@H](O[C@@H]2O[C@H](CO)[C@H](O)[C@H]2O)c2c(O)c3c(c(O)c2[C@H]1C(=O)OC)C(=O)c1cccc(O)c1C3=O`, the outcome was inactive. `CC[C@@]1(O)C[C@H](O[C@@H]2O[C@@H](CO)[C@@H](O)[C@H]2O)c2c(O)c3c(c(O)c2[C@H]1C(=O)OC)C(=O)c1cccc(O)c1C3=O`: the result was inactive. Take `CC[C@@]1(O)C[C@H](O[C@@H]2O[C@@H](C)[C@H](OC(C)=O)[C@@H](OC(C)=O)[C@H]2OC(C)=O)c2c(O)c3c(c(O)c2[C@H]1C(=O)OC)C(=O)c1cccc(O)c1C3=O`: the result was inactive. Take `CC[C@@]1(O)C[C@H](O[C@H]2C[C@H](O)[C@H](O)[C@H](C)O2)c2c(O)c3c(c(O)c2[C@H]1C(=O)OC)C(=O)c1cccc(O)c1C3=O`: the outcome was inactive. For the molecule `CC[C@@]1(O)C[C@H](O[C@@H]2O[C@@H](C)[C@@H](OC(C)=O)[C@@H](OC(C)=O)[C@@H]2OC(C)=O)c2c(O)c3c(c(O)c2[C@H]1C(=O)OC)C(=O)c1cccc(O)c1C3=O`, the outcome was inactive. Still for that read-out and setting: with `CC[C@@]1(O)C[C@H](O[C@H]2C[C@H](OC(C)=O)[C@H](OC(C)=O)CO2)c2c(O)c3c(c(O)c2[C@H]1C(=O)OC)C(=O)c1cccc(O)c1C3=O` the entry was “inactive”; with `CC[C@@]1(O)C[C@H](O[C@H]2C[C@H](OC(C)=O)[C@@H](OC(C)=O)[C@H](C)O2)c2c(O)c3c(c(O)c2[C@H]1C(=O)OC)C(=O)c1cccc(O)c1C3=O`, “inactive”; with `CC[C@@]1(O)C[C@H](O[C@@H]2O[C@H](COC(=O)c3ccc([N+](=O)[O-])cc3)[C@H](OC(=O)c3ccc([N+](=O)[O-])cc3)[C@H]2OC(=O)c2ccc([N+](=O)[O-])cc2)c2c(O)c3c(c(O)c2[C@H]1C(=O)OC)C(=O)c1cccc(O)c1C3=O`, “inactive”. In the case of `CC[C@@]1(O)C[C@H](O[C@H]2C[C@H](OC(C)=O)[C@H](OC(C)=O)[C@H](C)O2)c2c(O)c3c(c(O)c2[C@H]1C(=O)OC)C(=O)c1cccc(O)c1C3=O`, the result was inactive. Same read-out and setting: to `CC[C@@]1(O)C[C@H](O[C@H]2C[C@H](O)[C@H](O)CO2)c2c(O)c3c(c(O)c2[C@H]1C(=O)OC)C(=O)c1cccc(O)c1C3=O` belongs “inactive”; to `CC[C@@]1(O)C[C@H](O[C@@H]2OC[C@@H](OC(C)=O)[C@@H](OC(C)=O)[C@H]2OC(C)=O)c2c(O)c3c(c(O)c2[C@H]1C(=O)OC)C(=O)c1cccc(O)c1C3=O`, “inactive”.

The test system of another assay is P388. In words: Antitumor activity against mouse P388 cells allografted in CDF mouse assessed as tumor growth inhibition at 13 mg/kg/day relative to control. It counts as functional. In a few lines:
as §1
As for `CC[C@@]1(O)C[C@H](O[C@H]2C[C@H](O)[C@H](O)CO2)c2c(O)c3c(c(O)c2[C@H]1C(=O)OC)C(=O)c1cccc(O)c1C3=O`, the T/C was found to be 115%.

In another assay the test system is P388. The assay can be described thus: Antitumor activity against mouse P388 cells allografted in CDF mouse assessed as tumor growth inhibition at 64 mg/kg/day relative to control. In kind it is functional. An outline of the steps: as §1
With `CC[C@@]1(O)C[C@H](O[C@H]2C[C@H](OC(C)=O)[C@H](OC(C)=O)CO2)c2c(O)c3c(c(O)c2[C@H]1C(=O)OC)C(=O)c1cccc(O)c1C3=O`, the T/C came out at 125%.

A further assay concerns P388. In words: Antitumor activity against mouse P388 cells allografted in CDF mouse assessed as tumor growth inhibition at 18 mg/kg/day relative to control. It counts as functional. An outline of the steps: as §1
With `CC[C@@]1(O)C[C@H](O[C@H]2C[C@H](O)[C@H](O)[C@H](C)O2)c2c(O)c3c(c(O)c2[C@H]1C(=O)OC)C(=O)c1cccc(O)c1C3=O`, the T/C came out at 109%.
